Compound activity as filed in PubChem BioAssay.
Apaf1 inhib: blocks human Apaf-1 apoptosome activity | O14727 | inhibition, % at 20 µM | 330,000 compounds, 0.71% hits | reconstituted apoptosome caspase-3 activity, DEVD-Rh110 fluorescence; active means inhibition of at least 40% at 20 µM;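 further: plate controls were DMSO wells for no effect and DEVD-CHO caspase inhibitor wells for full effect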
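Assay system: Apoptosome proteins | Medium: pH 7.5 Hepes buffer with CHAPS, BSA, DTT | Also added: Cytochrome c and DEVD-Rh110 substrate | Times: 30 min plus 50 min, RT | Detection: Rhodamine 110 fluorescence at Ex 480/Em 540 nm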
RAD54 inh: inhibitors of human RAD54 branch migration; Q92698; RAD54 Holliday junction branch migration, FAM/BHQ fluorescence; inhibition, % at 10.4 µM; 360,000 compounds, 0.14% hits; AID 602329;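 active means mean normalized replicate activity at least 40 and at least half of replicates scoring 40 or more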;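 further: 0% = median of neutral control wells and 100% = median of positive control wells; inhibitors cause a drop in the FAM fluorescence signal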
UBC13 inh: blocks human UBC13 polyubiquitin chain formation. P61088. inhibition, % at 20 µM. AID 485273. TR-FRET. 330,000 compounds, 0.47% hits; in the data active means inhibition above about 45%, passing the limit was not always enough
Target sequence (P61088 whole entry, looked up): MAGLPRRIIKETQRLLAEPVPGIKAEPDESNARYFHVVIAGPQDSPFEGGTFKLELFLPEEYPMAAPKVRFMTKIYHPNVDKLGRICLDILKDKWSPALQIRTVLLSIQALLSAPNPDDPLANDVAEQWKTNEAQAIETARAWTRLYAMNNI
FID counter: counter-screen for HCV NS3 helicase inhibitors: DNA intercalator displacement; DNA fluorescent intercalator displacement, fluorescence; inhibition, % at 7.9 µM; 290,000 compounds, 0.17% hits; in the data active means inhibition above about 37%;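 further: 0% = vehicle and 100% = reference compound; higher means more ethidium bromide displaced from hairpin DNA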
Neddylation inh: cullin neddylation inhibition | AID 651699 | TR-FRET cullin neddylation, biochemical | P61081+Q13564 | calls only at 25 µM | 360,000 compounds, 0.58% hits; in the data active means inhibition above about 36%
RAD52 anneal inh: inhibitors of human RAD52 DNA annealing | inhibition, % at 18.7 µM | 360,000 compounds, 0.46% hits | AID 651710 | recombinant RAD52 DNA annealing, FRET fluorescence | P43351;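 active means every replicate showing at least 50% inhibition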
Target sequence (P43351 whole entry, looked up): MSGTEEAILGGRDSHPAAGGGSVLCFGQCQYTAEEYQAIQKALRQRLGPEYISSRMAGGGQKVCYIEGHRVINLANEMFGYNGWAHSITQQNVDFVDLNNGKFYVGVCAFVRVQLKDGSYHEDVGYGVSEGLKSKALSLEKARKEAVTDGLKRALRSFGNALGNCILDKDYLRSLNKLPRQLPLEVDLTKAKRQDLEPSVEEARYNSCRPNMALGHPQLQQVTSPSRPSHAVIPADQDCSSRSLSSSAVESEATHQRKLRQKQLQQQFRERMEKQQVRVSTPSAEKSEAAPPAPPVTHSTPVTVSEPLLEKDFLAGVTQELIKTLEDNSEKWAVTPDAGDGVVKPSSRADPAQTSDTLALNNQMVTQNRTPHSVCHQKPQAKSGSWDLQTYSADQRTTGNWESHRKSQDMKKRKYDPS
Apaf-1 inh conf2: Apaf-1 inhibition, single-dose confirmed. shares compounds with Apaf1 inhib. reconstituted apoptosome, caspase-3 DEVD-Rh110 fluorescence. inhibition, % at 20 µM. 1,800 compounds, 25% hits;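 active means mean inhibition of at least 40% at 20 µM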;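 further: plate controls were DMSO wells for no effect and DEVD-CHO caspase inhibitor control wells for full effect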
Rh110 quench: counter-screen for Apaf-1 inhibitors: fluorescence interference; shares compounds with Apaf1 inhib; Rh110 fluorescence interference, quenched caspase reaction; activation (fluorescence interference), % at 20 µM; 1,800 tested, under 10 active; AID 504615;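 active means signal rise of 40% or more at 20 µM, treated as a fluorescence artifact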
Apaf1 inh interf: Apaf-1 inhibitor counter-screen fluorescence artifact | shares compounds with Apaf1 inhib | fluorescence interference counterscreen, Apaf-1 assay format | IC50, µM | 460 tested, under 10 active; call rule not given here
* hit, by the source's call; i = inactive; · = no result shown; ! = not active in a repeat. This is a sample that favours compounds with a hit; in the whole collection about 1.6% have one here.

SMILES	Apaf1 inhib	RAD54 inh	UBC13 inh	FID counter	Neddylation inh	RAD52 anneal inh	Apaf-1 inh conf2	Rh110 quench	others
Cc1ccc(N2C(=O)c3ccccc3C2=O)cc1	-1	4	-10	-3	i	5	·	·
COc1cccc(C(=O)Nc2ccc3c(c2)C(=O)N(C)C[C@H](OC)[C@H](C)CN(C)[C@H](C)CO3)c1	·	4	·	·	·	4	·	·
COCc1cc(=O)[nH]c(Nc2nc(C)c3ccccc3n2)n1	7	·	-5	-11	i	·	·	·
CC(C)C[C@@H]1NC(=O)[C@@H]2C[C@H](C(=O)NCc3ccc(F)cc3)[C@H](c3ccc(O)cc3)N2C1=O	·	-15	·	·	·	23	·	·
COc1ccc(CN2C(=O)Cc3c2nc(N)c2c(N)nc(N4CCOCC4)c(C#N)c32)cc1	86*	·	-6	-6	i	-9	25	22
O=C(Cc1cc(=O)[nH][nH]1)N/N=C/c1cccc(Cl)c1Cl	48*!	·	-5	-10	i	-25	11	3
C#CCOCCOCCOCCNc1nc(N2CCOCC2)nc(N2CCN(C(=O)CCCCCCCCCCNC(=O)Cn3cc(CCCCCN)nn3)CC2)n1	26	-3	28	·	i	26	·	·
COc1ccc2c(c1)c1ccc3c(c1n2C)C(=O)C=CC3=O	71*	4	-34	0	·	0	57*	5	Apaf1 inh interf=>100
COc1cc(C2C3=C(Nc4ncnn42)c2ccccc2CC3)cc(OC)c1OC (stereo not given)	16	1	-5	-25	i	·	·	·
C#CCOCCOCCOCCNc1nc(N2CCN(C(=O)[C@H]([C@@H](C)CC)n3cc(CCCN=C(N)N)nn3)CC2)nc(N2CCN(C(=O)[C@H](CCCCN)n3cc(CCC(=O)O)nn3)CC2)n1	13	-12	9	4	i	16	·	·
C#CCOCCOCCOCCNc1nc(N2CCN(C(=O)[C@H]([C@@H](C)CC)n3cc(CCCCN)nn3)CC2)nc(N2CCN(C(=O)[C@H](CCCCN)n3cc(CCC(=O)O)nn3)CC2)n1	3	-27	-5	·	i	0	·	·
c1ccc(-c2cn3nc4c(nc3n2)CCCC4)cc1	57*	·	-20	-3	i	·	27	4
Cc1ccccc1OCCNc1cc(N2CC(C)NC(C)C2)ccc1[N+](=O)[O-] (stereo not given)	56*	13	22	39*	i	40	24	9
O=C(C[C@H]1C[C@H]2c3cc(NC(=O)C4CCC4)ccc3O[C@H]2[C@H](CO)O1)NCc1ccc(Cl)cc1	·	3	·	·	·	8	·	·
COc1ccccc1NC(=O)N[C@@H]1CC[C@H](CCNS(=O)(=O)c2ccc(F)cc2)O[C@@H]1CO	·	-1	·	·	·	2	·	·
COc1ccc(CN2CCN(C(c3ccc(F)cc3)c3ccc(F)cc3)CC2)c(OC)c1OC	48*	0	25	·	i	-4	7	-9
CCOC(=O)c1n[nH]n2c1nc(=O)c1ccccc12	·	2	·	-5	·	-8	·	·
C/C=C/c1ccc2c(c1)O[C@@H](CN(C)C(=O)c1cccc(F)c1)[C@H](C)CN([C@@H](C)CO)S2(=O)=O	·	-5	·	·	·	14	·	·
O=[N+]([O-])c1ccc(O)c(C=Nc2cccc3ncccc23)c1	91*	5	-61	3	i	-27	16	1
CCN1CCN(c2ccc(S(=O)(=O)N3CCCCC3)cc2NC(=O)/C=C/c2ccc(OC(F)F)cc2)CC1	52*	0	15	·	i	-23	9	4
CN1N=C(C(F)(F)F)CC1=O	-4	·	-6	-6	i	-12	·	·
O=C(C1CC1)N1CC(=O)N2[C@@H](CO)[C@@H](c3ccc(C#CCc4ccccc4)cc3)[C@@H]2C1	·	·	·	·	·	-7	·	·
CCOc1cc(C(c2c(C)[nH][nH]c2=O)c2c(C)[nH][nH]c2=O)ccc1OS(=O)(=O)c1ccc(C)cc1	41*	-4	-1	-16	i	·	25	19
CCCOc1ccc(C(=O)N/N=C/c2c[nH]c3ccc(Br)cc23)cc1	25	14	24	15	i	-4	·	·
CCN(CC)S(=O)(=O)c1cccc(NC(=O)C2SC(=Nc3ccc(C)cc3C)C(C(=O)NCC3CCCO3)=C2N)c1 (stereo not given)	45*	14	-5	-22	i	·	15	-1
SMILES	Apaf1 inhib	RAD54 inh	UBC13 inh	FID counter	Neddylation inh	RAD52 anneal inh	Apaf-1 inh conf2	Rh110 quench	others
CCOC(=O)C1=C(C)NC(C)=C(C(=O)OCC)C1C(=O)OCC(=O)NCc1ccccc1	3	·	13	·	·	-9	·	·
COc1ccc(C(C)(C)C)cc1NC(=O)CNc1cccc2ccccc12	44*	·	-60	-6	i	·	29	7
Cc1ccc(-c2nn3c(C)nnc3c3ccccc23)cc1S(=O)(=O)NCc1ccccc1	48*	3	7	-15	i	·	72*	7	Apaf1 inh interf=>100
COc1cc(NC2CCCCC2O)c2nc(-c3ccc(Cl)cc3)ccc2c1 (stereo not given)	55*	-5	-28	-18	i	-11	22	19
C[C@@H]1CCCCO[C@@H](CN(C)S(=O)(=O)c2cccs2)[C@H](C)CN([C@@H](C)CO)C(=O)c2cc(NC(=O)Cc3ccccc3)ccc2O1	·	0	·	·	·	·	·	·
C[C@@H]1CCCCO[C@@H](CN(C)C(=O)Nc2ccc3c(c2)OCO3)[C@H](C)CN([C@H](C)CO)C(=O)c2cc(NS(=O)(=O)c3cn(C)cn3)ccc2O1	·	-1	·	·	·	8	·	·
CCCC1=Nc2cc(C(=O)NCCCOCC)ccc2Sc2ccccc21	45*	-3	-1	-57	i	·	3	-1
CCCNC(=O)C[C@@H]1C[C@H]2c3cc(NC(=O)NC4CCCCC4)ccc3O[C@H]2[C@@H](CO)O1	·	-5	·	·	·	-1	·	·
CCCCCc1cc(=O)oc2c(C(CCN3CCCC(C)C3)c3ccc(N(C)C)cc3)c(OC)cc(OC)c12 (stereo not given)	68*	-10	9	·	i	·	38	10
CC1OC(Nc2cccc3ccccc23)C(O)C(O)C1O (stereo not given)	96*	-6	-68	4	i	·	64*	2	Apaf1 inh interf=>100
COc1ccc(-c2nc3ccccc3c(=O)n2CCCN2CCOCC2)cc1	0	-16	5	-1	i	3	·	·
O=C(NCCCO)c1ccc2nc(-c3ccco3)c(-c3ccco3)nc2c1	·	·	·	-14	i	23	·	·
CN1CCN(C(=O)C[C@@H]2CC[C@@H]3[C@H](COC[C@@H](O)CN3CC3CCOCC3)O2)CC1	·	-8	·	·	·	·	·	·
COCC(=O)N1CC2(C1)CN(S(C)(=O)=O)[C@@H](CO)c1[nH]c3cc(OC)ccc3c12	·	·	·	·	·	-14	·	·
C[C@H]1CN([C@@H](C)CO)C(=O)Cc2cc(NC(=O)CCCN(C)C)ccc2O[C@H]1CN(C)Cc1ccc(-c2ccccc2)cc1	·	·	·	·	·	49	·	·
CCC(=Nc1ccc(N)cc1)C1=C(O)C(C(=O)OC)C(C)(C)CC1=O (stereo not given)	61*	0	-7	-23	i	·	19	2
CCCCC[n+]1ccn(C2=C([O-])c3ccccc3C(=O)/C2=N\S(=O)(=O)c2ccc(Br)cc2)c1	61*	4	-115	-7	i	-7	43*	4	Apaf1 inh interf=>100
COc1ccccc1CNC(=O)C[C@H]1CC[C@@H]2[C@H](COC[C@H](O)CN2C(=O)Nc2ccccc2)O1	·	10	·	·	·	-15	·	·
